Series [1] relates to Enterococcus faecalis. Description: Antibacterial activity against 10^4 CFU Enterococcus faecalis 08-10 after 18 hrs by CLSI agar dilution method. The format is functional. To be noted: 08-10, 18 h.
Series [2] concerns Staphylococcus epidermidis. Description: Antibacterial activity against 10^4 CFU methicillin-resistant Staphylococcus epidermidis 09-2 after 18 hrs by CLSI agar dilution method. The format is functional. The settings on record: 09-2, 18 h.
For series [3], the system named is Pseudomonas aeruginosa. Description: Antibacterial activity against 10^4 CFU Pseudomonas aeruginosa ATCC 27853 after 18 hrs by CLSI agar dilution method. The format is functional. The settings on record: ATCC 27853, 18 h.
Series [4] concerns Staphylococcus aureus. Description: Antibacterial activity against 10^4 CFU Staphylococcus aureus ATCC 25923 after 18 hrs by CLSI agar dilution method. The format is functional. To be noted: ATCC 25923, 18 h.
The test system of series [5] is Enterococcus faecalis. Description: Antibacterial activity against 10^4 CFU Enterococcus faecalis 08-12 after 18 hrs by CLSI agar dilution method. It counts as functional. To be noted: 08-12, 18 h.
Series [6] deals with Pseudomonas aeruginosa. The series can be described thus: Antibacterial activity against 10^4 CFU Pseudomonas aeruginosa 09-32 after 18 hrs by CLSI agar dilution method. It counts as functional. The settings on record: 09-32, 18 h.
Another series has as its system Streptococcus pneumoniae. Description: Antibacterial activity against 10^4 CFU Streptococcus pneumoniae 08-4 after 18 hrs by CLSI agar dilution method. It counts as functional. To be noted: 08-4, 18 h.
For series [7], the system named is Staphylococcus aureus. The series can be described thus: Antibacterial activity against 10^4 CFU methicillin-resistant Staphylococcus aureus 08-1 after 18 hrs by CLSI agar dilution method. It counts as functional. To be noted: 08-1, 18 h.
Series [8] has as its system Klebsiella pneumoniae. The series can be described thus: Antibacterial activity against 10^4 CFU Klebsiella pneumoniae 09-22 after 18 hrs by CLSI agar dilution method. It counts as functional. To be noted: 09-22, 18 h.
Series [9] concerns Klebsiella pneumoniae. Description: Antibacterial activity against 10^4 CFU Klebsiella pneumoniae 09-23 after 18 hrs by CLSI agar dilution method. To be noted: 09-23, 18 h. It counts as functional.
The nature of series [10]: Cytotoxicity against MDCK cells after 48 hrs by CPE assay. To be noted: dog. It counts as cell-based, Canis lupus familiaris. In outline:
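MDCK cells kept in Minimum Essential Medium with Earle's salt plus 10% fetal bovine serum at 37 °C, 5% CO₂. […] Medium then replaced by assay medium with or without compound. After 48 h exposure, viability read by CPE assay. CC₅₀ calculated by Reed–Muench analysis.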

Series [11] concerns Enterococcus faecium. The series can be described thus: Antibacterial activity against 10^4 CFU Enterococcus faecium 08-2 after 18 hrs by CLSI agar dilution method. The format is functional. To be noted: 08-2, 18 h.
Series [12] deals with Staphylococcus epidermidis. Description: Antibacterial activity against 10^4 CFU methicillin-sensitive Staphylococcus epidermidis 09-6 after 18 hrs by CLSI agar dilution method. The format is functional. The settings on record: 09-6, 18 h.
In series [13] the test system is Enterococcus faecium. The series can be described thus: Antibacterial activity against 10^4 CFU Enterococcus faecium 06-7 after 18 hrs by CLSI agar dilution method. The settings on record: 06-7, 18 h. The format is functional.
Series [14] deals with Escherichia coli. Description: Antibacterial activity against 10^4 CFU Escherichia coli ATCC 25922 after 18 hrs by CLSI agar dilution method. The settings on record: ATCC 25922, 18 h. It counts as functional.
The test system of series [15] is Staphylococcus aureus. Description: Antibacterial activity against 10^4 CFU methicillin-sensitive Staphylococcus aureus 08-1 after 18 hrs by CLSI agar dilution method. The settings on record: 08-1, 18 h. The format is functional.
The test system of series [16] is Escherichia coli. The series can be described thus: Antibacterial activity against 10^4 CFU Escherichia coli 08-21 after 18 hrs by CLSI agar dilution method. The format is functional. The settings on record: 08-21, 18 h.

In brackets after ≈: the same amount, converted by molar mass.

On to `CO/N=C1\CN(c2nc3c(cc2F)c(=O)c(C(=O)O)cn3-c2ccc(F)cc2F)CCC1(C)N` (stereo not drawn), for which the MIC is 64 µg/mL (≈ 135 µM) in the series on Enterococcus faecalis [1]; 0.25 µg/mL (≈ 0.526 µM) in series [2]; 4 µg/mL (≈ 8.41 µM) against Pseudomonas aeruginosa [3]; 0.25 µg/mL (≈ 0.526 µM) against Staphylococcus aureus [4]; 64 µg/mL (≈ 135 µM) against Enterococcus faecalis [5]; 0.25 µg/mL (≈ 0.526 µM) against Pseudomonas aeruginosa [6]. In addition, the MIC against Streptococcus pneumoniae is 1 µg/mL (≈ 2.1 µM); with Staphylococcus aureus [7], 0.25 µg/mL (≈ 0.526 µM); in the series on Klebsiella pneumoniae [8], 64 µg/mL (≈ 135 µM); against Klebsiella pneumoniae [9], 64 µg/mL (≈ 135 µM); with Enterococcus faecium [11], greater than 128 µg/mL; in series [12], 0.25 µg/mL (≈ 0.526 µM). Besides, the MIC against Enterococcus faecium [13] was greater than 128 µg/mL; against Escherichia coli [14], 16 µg/mL (≈ 33.7 µM); against Staphylococcus aureus [15] it was 0.25 µg/mL (≈ 0.526 µM); in the series with Escherichia coli [16] it was greater than 128 µg/mL. This compound also gave a CC50 at 48 h in [10] of 93 µM.

Regarding `CCO/N=C1\CN(c2c(F)cc3c(=O)c(C(=O)O)cn(C4CC4)c3c2F)CCC1(C)N` (stereo not drawn), the MIC in the series with Enterococcus faecalis [1] is 4 µg/mL (≈ 9.21 µM); in series [2], 0.5 µg/mL (≈ 1.15 µM); against Pseudomonas aeruginosa [3], 8 µg/mL (≈ 18.4 µM); against Staphylococcus aureus [4], 0.5 µg/mL (≈ 1.15 µM); in the series with Enterococcus faecalis [5] it was greater than 128 µg/mL; in the series with Pseudomonas aeruginosa [6], 4 µg/mL (≈ 9.21 µM). Moreover, the MIC was 4 µg/mL (≈ 9.21 µM) in the series with Streptococcus pneumoniae; 0.5 µg/mL (≈ 1.15 µM) against Staphylococcus aureus [7]; 4 µg/mL (≈ 9.21 µM) against Klebsiella pneumoniae [8]; greater than 128 µg/mL in the series on Klebsiella pneumoniae [9]; greater than 128 µg/mL with Enterococcus faecium [11]; 0.5 µg/mL (≈ 1.15 µM) in [12]. The MIC with Enterococcus faecium [13] is greater than 128 µg/mL; against Escherichia coli [14] it was 128 µg/mL (≈ 295 µM); against Staphylococcus aureus [15], 0.5 µg/mL (≈ 1.15 µM); in the series on Escherichia coli [16] it was greater than 128 µg/mL. The compound further gave a 50% cytotoxic concentration (CC50) at 48 h in [10] of 288 µM.

Turning to `CCO/N=C1\CN(c2c(F)cc3c(=O)c(C(=O)O)cn(C4CC4)c3c2OC(F)F)CCC1(C)N` (stereo not drawn), the minimal inhibitory concentration (MIC) worked out at 8 µg/mL (≈ 16.6 µM) against Enterococcus faecalis [1]; 0.25 µg/mL (≈ 0.518 µM) in series [2]; 4 µg/mL (≈ 8.29 µM) in the series with Pseudomonas aeruginosa [3]; 0.125 µg/mL (≈ 0.259 µM) against Staphylococcus aureus [4]; 32 µg/mL (≈ 66.3 µM) in the series with Enterococcus faecalis [5]; 16 µg/mL (≈ 33.2 µM) in the series on Pseudomonas aeruginosa [6]. The MIC was 0.25 µg/mL (≈ 0.518 µM) with Streptococcus pneumoniae; 0.25 µg/mL (≈ 0.518 µM) in the series with Staphylococcus aureus [7]; 16 µg/mL (≈ 33.2 µM) in the series with Klebsiella pneumoniae [8]; 8 µg/mL (≈ 16.6 µM) with Klebsiella pneumoniae [9]; 128 µg/mL (≈ 265 µM) against Enterococcus faecium [11]; 0.25 µg/mL (≈ 0.518 µM) in series [12]. Moreover, the MIC with Enterococcus faecium [13] was determined as 128 µg/mL (≈ 265 µM); with Escherichia coli [14], 16 µg/mL (≈ 33.2 µM); against Staphylococcus aureus [15], 0.25 µg/mL (≈ 0.518 µM); in the series on Escherichia coli [16], 128 µg/mL (≈ 265 µM). Moreover, in [10], the midpoint of cytotoxicity, the CC50 at 48 h, lay at 518 µM.

For the compound `CO/N=C1\CN(c2nc3c(cc2F)c(=O)c(C(=O)O)cn3C2CC2)CC1CN` (stereo not drawn) [GEMIFLOXACIN], the MIC in the series with Enterococcus faecalis [1] is 16 µg/mL (≈ 41.1 µM); in series [2], 0.125 µg/mL (≈ 0.321 µM); against Pseudomonas aeruginosa [3] it was 2 µg/mL (≈ 5.14 µM); in the series with Staphylococcus aureus [4], 0.125 µg/mL (≈ 0.321 µM); in the series on Enterococcus faecalis [5] it was 16 µg/mL (≈ 41.1 µM); in the series with Pseudomonas aeruginosa [6], 0.25 µg/mL (≈ 0.642 µM). The MIC is 0.25 µg/mL (≈ 0.642 µM) in the series with Streptococcus pneumoniae; 0.25 µg/mL (≈ 0.642 µM) against Staphylococcus aureus [7]; 8 µg/mL (≈ 20.5 µM) in the series on Klebsiella pneumoniae [8]; 8 µg/mL (≈ 20.5 µM) against Klebsiella pneumoniae [9]; 2 µg/mL (≈ 5.14 µM) against Enterococcus faecium [11]; 0.25 µg/mL (≈ 0.642 µM) in series [12]. The MIC stood at 16 µg/mL (≈ 41.1 µM) in the series with Enterococcus faecium [13], 4 µg/mL (≈ 10.3 µM) against Escherichia coli [14], 0.06 µg/mL (≈ 0.154 µM) in the series with Staphylococcus aureus [15] and 16 µg/mL (≈ 41.1 µM) against Escherichia coli [16]. This compound also gave a CC50 at 48 h in [10] of 321 µM.

For the compound `COc1c(N2C[C@@H]3CCCN[C@@H]3C2)c(F)cc2c(=O)c(C(=O)O)cn(C3CC3)c12` [MOXIFLOXACIN], half-maximal cytotoxicity in series [10] (CC50 at 48 h) was put at 161 µM.

Consider `C[C@H]1COc2c(N3CCN(C)CC3)c(F)cc3c(=O)c(C(=O)O)cn1c23.C[C@H]1COc2c(N3CCN(C)CC3)c(F)cc3c(=O)c(C(=O)O)cn1c23.O` [LEVOFLOXACIN], for which the MIC was determined as 8 µg/mL in the series on Enterococcus faecalis [1]; 0.25 µg/mL in series [2]; 0.25 µg/mL with Staphylococcus aureus [4]; 8 µg/mL in the series with Enterococcus faecalis [5]; 16 µg/mL in the series on Pseudomonas aeruginosa [6]; 0.125 µg/mL with Staphylococcus aureus [7]. For the same compound, the MIC was found to be 16 µg/mL with Klebsiella pneumoniae [8]; 16 µg/mL in the series with Klebsiella pneumoniae [9]; 4 µg/mL against Enterococcus faecium [11]; 4 µg/mL in [12]; 16 µg/mL in the series on Enterococcus faecium [13]; 2 µg/mL against Escherichia coli [14]. The MIC worked out at 0.125 µg/mL with Staphylococcus aureus [15] and 16 µg/mL with Escherichia coli [16].

For the origin of these results see ChEMBL document CHEMBL1781961, “Synthesis and in vitro antibacterial activity of 7-(3-alkoxyimino-4-amino-4-methylpiperidin-1-yl) fluoroquinolone derivatives” (Eur J Med Chem, 2011).
